Measured values: ChEMBL document CHEMBL3272093, “Antibacterial halogenoacetyl derivatives of amino acids and simple peptides” (1977)
≈ marks a conversion by molar mass, not a printed value. Calls of active or inactive are those of the source. No cut-off for these calls is given here.

Legend:
[1] = target: D-alanyl-D-alanine carboxypeptidase (Streptomyces sp. R61) (UniProt P15555); experiment: Inhibition of Streptomyces R61 DD-carboxypeptidase using Ac2-L-Lys-D-Ala-D-Ala as substrate at 10 to 100 ug/ml
Method in brief: (§1)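 Enzymes tested for release of D-alanine, measured with D-amino acid oxidase. Compounds assayed at 10 and 100 μg/mL. Substrates: Ac2-L-Lys-D-Ala-D-Ala for the Streptomyces R61 enzyme; UDP-N-acetylmuramyl-L-alanyl-meso-diaminopimeloyl-D-alanyl-D-alanine for the B. stearothermophilus and S. typhimurium enzymes.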

[2] = test system: Salmonella enterica subsp. enterica serovar Typhimurium; experiment: Inhibition of Salmonella typhimurium DD-carboxypeptidase using UDP-N-acetylmuramyl-L-alanyl-meso-diaminopimeloyl-D-alanyl-D-alanine as substrate at 10 to 100 ug/ml; method in brief: as §1
Escherichia coli = experiment: Antibacterial activity against Escherichia coli assessed as inhibition of growth after 18 hrs by broth culture method; type: functional
Method in brief: (§2)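 Broth dilution in 0.5 mL Sensitivity Test Broth, inoculated with 0.2 mL of a 10^-4 dilution of an 18-h broth culture. MIC read after 18-h incubation as the lowest concentration preventing growth.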

[3] = target: T1, D-alanyl-D-alanine carboxypeptidase DacA (Geobacillus stearothermophilus) (UniProt Q05523); experiment: Inhibition of Bacillus stearothermophilus DD-carboxypeptidase using UDP-N-acetylmuramyl-L-alanyl-meso-diaminopimeloyl-D-alanyl-D-alanine as substrate at 10 to 100 ug/ml; method in brief: as §1
T1 sequence (whole entry): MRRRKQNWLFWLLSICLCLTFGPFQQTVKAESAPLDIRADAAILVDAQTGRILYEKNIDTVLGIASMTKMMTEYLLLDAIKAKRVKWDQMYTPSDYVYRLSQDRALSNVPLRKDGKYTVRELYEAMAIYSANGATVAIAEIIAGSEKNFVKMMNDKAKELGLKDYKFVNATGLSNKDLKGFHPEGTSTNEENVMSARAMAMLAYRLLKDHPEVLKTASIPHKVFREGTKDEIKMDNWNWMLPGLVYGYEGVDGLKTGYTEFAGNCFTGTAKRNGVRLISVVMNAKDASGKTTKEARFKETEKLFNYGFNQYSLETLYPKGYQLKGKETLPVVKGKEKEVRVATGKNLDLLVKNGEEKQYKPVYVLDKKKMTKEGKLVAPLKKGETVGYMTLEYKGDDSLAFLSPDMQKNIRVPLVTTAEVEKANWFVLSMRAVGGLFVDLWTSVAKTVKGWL

Staphylococcus aureus = experiment: Antibacterial activity against Staphylococcus aureus assessed as inhibition of growth after 18 hrs by broth culture method; type: functional; method in brief: as §2

Sequence of D-alanyl-D-alanine carboxypeptidase (Streptomyces sp. R61) (P15555 whole entry): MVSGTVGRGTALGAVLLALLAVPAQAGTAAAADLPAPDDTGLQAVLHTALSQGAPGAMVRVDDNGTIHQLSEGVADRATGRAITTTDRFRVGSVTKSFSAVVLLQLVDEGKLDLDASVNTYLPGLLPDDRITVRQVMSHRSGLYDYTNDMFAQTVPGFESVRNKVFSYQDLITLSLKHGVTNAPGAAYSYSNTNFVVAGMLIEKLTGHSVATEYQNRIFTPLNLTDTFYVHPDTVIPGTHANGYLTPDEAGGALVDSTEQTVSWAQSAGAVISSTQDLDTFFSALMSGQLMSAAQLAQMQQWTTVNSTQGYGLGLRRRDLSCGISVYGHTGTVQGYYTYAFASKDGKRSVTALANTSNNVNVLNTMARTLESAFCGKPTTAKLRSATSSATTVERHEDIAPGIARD

| SMILES | inhibition [1] | inhibition [2] | MIC (Escherichia coli) [µg/mL] | inhibition [3] | MIC (Staphylococcus aureus) [µg/mL] |
| --- | --- | --- | --- | --- | --- |
| CC(C)(C)OC(=O)CCCCNC(=O)CI | inactive | inactive | 500 (≈ 1470 µM) | inactive | 7.5 (≈ 22 µM) |
| C[C@@H](NC(=O)CI)C(=O)N[C@H](CCC(=O)O)C(=O)O | inactive | inactive | > 500 | inactive | 500 (≈ 1290 µM) |
| C[C@@H](NC(=O)[C@H](CCCCNC(=O)CI)NC(=O)OC(C)(C)C)C(=O)N[C@H](C)C(=O)OC(C)(C)C | inactive | inactive | > 500 | inactive | 125 (≈ 204 µM) |
| C[C@@H](NC(=O)[C@@H](C)NC(=O)[C@H](CCCCN)NC(=O)CI)C(=O)O.O=C(O)C(F)(F)F | inactive | inactive | > 500 | inactive | > 500 |
| O=C(CI)NCCCC(=O)OCc1ccccc1 | inactive | inactive | 250 (≈ 692 µM) | inactive | 7.5 (≈ 20.8 µM) |
| CC(=O)NCCCC[C@H](NC(=O)CI)C(=O)N[C@H](C)C(=O)N[C@H](C)C(=O)OC(C)(C)C | inactive | inactive | > 500 | inactive | 500 (≈ 902 µM) |
| C[C@@H](NC(=O)[C@H](CCCCN1C(=O)c2ccccc2C1=O)NC(=O)CI)C(=O)N[C@H](CCC(=O)O)C(=O)O | inactive | inactive | > 500 | inactive | 250 (≈ 388 µM) |
| C[C@@H](NC(=O)[C@@H](C)NC(=O)[C@H](CCCCN)NC(=O)CBr)C(=O)O.O=C(O)C(F)(F)F | inactive | inactive | > 500 | inactive | > 500 |
| COC(=O)CCCCNC(=O)CI | inactive | inactive | 7.5 (≈ 25.1 µM) | inactive | 3.7 (≈ 12.4 µM) |
| C[C@@H](NC(=O)[C@H](CCCCNC(=O)OC(C)(C)C)NC(=O)CBr)C(=O)N[C@H](C)C(=O)OC(C)(C)C | inactive | inactive | 500 (≈ 884 µM) | inactive | 500 (≈ 884 µM) |
| C[C@@H](NC(=O)CBr)C(=O)N[C@H](C)C(=O)OC(C)(C)C | inactive | inactive | > 500 | inactive | 62 (≈ 184 µM) |
| O=C(O)CCCCNC(=O)[C@H](CCCCN1C(=O)c2ccccc2C1=O)NC(=O)CI | inactive | inactive | > 500 | inactive | > 500 |
| C[C@@H](NC(=O)[C@H](CCCCN1C(=O)CCC1=O)NC(=O)CI)C(=O)N[C@H](C)C(=O)OC(C)(C)C | inactive | inactive | > 500 | inactive | > 500 |
| C[C@@H](NC(=O)[C@H](CCCCN1C(=O)c2ccccc2C1=O)NC(=O)CI)C(=O)N[C@H](C)C(=O)OC(C)(C)C | inactive | inactive | > 500 | inactive | 62 (≈ 96.5 µM) |
| C[C@@H](NC(=O)CI)C(=O)N[C@H](CCC(=O)OC(C)(C)C)C(=O)OC(C)(C)C | inactive | inactive | > 500 | inactive | 31 (≈ 62.2 µM) |
| O=C(CI)NCCC(=O)OCc1ccccc1 | inactive | inactive | 500 (≈ 1440 µM) | inactive | 7.5 (≈ 21.6 µM) |
| C[C@@H](NC(=O)CI)C(=O)OC(C)(C)C | inactive | inactive | > 500 | inactive | 31 (≈ 99 µM) |
| C[C@@H](NC(=O)[C@H](CCCCNC(=O)OC(C)(C)C)NC(=O)CBr)C(=O)OC(C)(C)C | inactive | inactive | > 500 | inactive | 62 (≈ 125 µM) |
| O=C(O)CCCCNC(=O)CI | inactive | inactive | 500 (≈ 1750 µM) | inactive | 125 (≈ 438 µM) |

| SMILES | inhibition [1] | inhibition [2] | MIC (Escherichia coli) [µg/mL] | inhibition [3] | MIC (Staphylococcus aureus) [µg/mL] |
| --- | --- | --- | --- | --- | --- |
| C[C@@H](NC(=O)[C@H](CCCCNC(=O)OC(C)(C)C)NC(=O)CI)C(=O)OC(C)(C)C | inactive | inactive | > 500 | inactive | 15 (≈ 27.7 µM) |
| C[C@@H](NC(=O)[C@H](CCCCNC(=O)OC(C)(C)C)NC(=O)CI)C(=O)N[C@H](C)C(=O)OC(C)(C)C | inactive | inactive | 500 (≈ 816 µM) | inactive | 250 (≈ 408 µM) |
| C[C@@H](NC(=O)CI)C(=O)N[C@H](C)C(=O)OC(C)(C)C | inactive | inactive | > 500 | inactive | 31 (≈ 80.7 µM) |
| C[C@@H](NC(=O)[C@H](CCCCN)NC(=O)CI)C(=O)N[C@H](C)C(=O)OC(C)(C)C.Cc1ccc(S(=O)(=O)O)cc1 | inactive | inactive | > 500 | inactive | 250 |
| CC(=O)NCCCC[C@H](NC(=O)CI)C(=O)N[C@H](C)C(=O)N[C@H](C)C(=O)O | inactive | inactive | > 500 | inactive | > 500 |
| C[C@@H](NC(=O)[C@H](CCCCN1C(=O)c2ccccc2C1=O)NC(=O)CI)C(=O)N[C@H](CCC(=O)OC(C)(C)C)C(=O)OC(C)(C)C | inactive | inactive | > 500 | inactive | 62 (≈ 81.9 µM) |
| CC(C)(C)OC(=O)CCCCNC(=O)[C@H](CCCCN1C(=O)c2ccccc2C1=O)NC(=O)CI.O | inactive | inactive | > 500 | inactive | > 500 |
| C[C@@H](NC(=O)CI)C(=O)N[C@H](C)C(=O)OCc1ccccc1 | inactive | inactive | > 500 | inactive | 7.5 (≈ 17.9 µM) |
| O=C(CI)NCCCCCC(=O)OCc1ccccc1 | inactive | inactive | 62 (≈ 159 µM) | inactive | 3.7 (≈ 9.51 µM) |
| C[C@@H](NC(=O)[C@H](CCCCN)NC(=O)CBr)C(=O)O.O=C(O)C(F)(F)F | inactive | inactive | > 500 | inactive | > 500 |
| C[C@@H](NC(=O)[C@@H](C)NC(=O)[C@@H](N)CCCCNC(=O)CI)C(=O)O.O=C(O)C(F)(F)F | inactive | inactive | > 500 | inactive | 500 |
| O=C(CI)NCCCCC(=O)OCc1ccccc1 | inactive | inactive | 62 (≈ 165 µM) | inactive | < 0.4 |
| C[C@@H](NC(=O)[C@@H](C)NC(=O)CI)C(=O)O | inactive | inactive | > 500 | inactive | 500 (≈ 1520 µM) |
| C[C@@H](NC(=O)[C@@H](C)NC(=O)[C@H](CCCCN1C(=O)CCC1=O)NC(=O)CI)C(=O)O | inactive | inactive | > 500 | inactive | 500 (≈ 929 µM) |
| C[C@@H](NC(=O)[C@H](CCCCN)NC(=O)CI)C(=O)O.O=C(O)C(F)(F)F | inactive | inactive | > 500 | inactive | > 500 |
| C[C@@H](NC(=O)[C@@H](C)NC(=O)CBr)C(=O)O | inactive | inactive | > 500 | inactive | 500 (≈ 1780 µM) |
| O=C(CI)NCC(=O)NCC(=O)OCc1ccccc1 | inactive | inactive | 62 (≈ 159 µM) | inactive | 0.9 (≈ 2.31 µM) |
| O=C(CI)NCC(=O)OCc1ccccc1 | inactive | inactive | 125 (≈ 375 µM) | inactive | 7.5 (≈ 22.5 µM) |
